Series [1] is described as follows: folding enthalpy; higher = less favourable; fluorescence melt of hairpins on a sequencing array, two-state fit. The note with it: sodium 0.088 M. In a few lines:
(§1)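 Cy3 signals were normalised both to pre-quench Cy3 and to control constructs. They came from library hairpins carrying annealed Cy3 and quencher oligos on a sequenced MiSeq flow cell, imaged in 50 mM Na-HEPES pH 8.0, 25 mM NaCl, in 2.5 °C steps up to 60 °C. Bootstrapped two-state fits gave melting temperature and folding enthalpy, and four replicates were combined by inverse variance. Fitted temperatures were then raised by 9.35 °C to match UV melts.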

Series [2] can be described thus: melting temperature; fluorescence melt of hairpins on a sequencing array, two-state fit, raised by 9.35 °C to match UV melts. The note with it: sodium 0.088 M. In a few lines: as §1

For GGTACTGAAAAGTACC ((((((....)))))), in series [1], the folding enthalpy was -39.5 kcal/mol. In addition, in series [2], the Tm was 57.4 °C.
On the same counts, the results for GGTAGAACGAAAGTTACC (((..(((....)))))) are -17 kcal/mol and 35 °C.
As for GGTAGAGGAAACCCTACC (((((.(....).))))), the folding enthalpy in series [1] was -33.4 kcal/mol. In addition, the Tm in series [2] was 38.2 °C.
Consider GGTAGAGGAAACTCTATC (.(((((....))))).), for which the folding enthalpy in series [1] was -26.9 kcal/mol. Besides, in series [2], the Tm is 37.1 °C.
The matching figures for GGTAGAGGAAACTTTACC ((((.((....)).)))): -24.9 kcal/mol and 34 °C.
Take GGTAGCCGAAAGGCGACC (((.(((....))).))): in series [1], the folding enthalpy was -24.5 kcal/mol. The Tm in series [2] worked out at 66.9 °C.
Regarding GGTAGCGAAAGCTAACC ((((((....))).))), the folding enthalpy in series [1] was -18.7 kcal/mol. For the same sequence, the Tm in series [2] was 53.8 °C.
As to GGTAGCGAAAGCTGTACC ((((((....)))..))), the folding enthalpy in series [1] was -19.9 kcal/mol. Further, the Tm in series [2] was determined as 40.7 °C.
The matching figures for GGTAGCGAAAGCTTGACC ((((((....)))..))): -13.9 kcal/mol and 35.7 °C.
With GGTAGGAAACTACC (((((....))))), in series [1], the folding enthalpy is -26.5 kcal/mol. Moreover, in series [2], the Tm worked out at 48.2 °C.
Take GGTAGGCGAAAGCCGACC (((.(((....))).))): in series [1], the folding enthalpy is -18.6 kcal/mol. Further, the Tm in series [2] worked out at 65.4 °C.
For the sequence GGTAGGGGAAACCCTATC (.(((((....))))).), the folding enthalpy in series [1] was -24.4 kcal/mol. Moreover, the Tm in series [2] turned out to be 44.3 °C.
On the same counts, the results for GGTAGGGGAAACCTTGCC ((.(.((....)).).)) are -20.2 kcal/mol and 34.7 °C.
The matching figures for GGTAGGGGAAACTCTGCC ((.((.(....).)).)): -22.9 kcal/mol and 35.1 °C.
On the same counts, the results for GGTAGTCGAAAGACAACC (((.(((....))).))) are -25.2 kcal/mol and 51.3 °C.
Consider GGTAGTGGAAACACTGTC (..((((....))))..), for which the folding enthalpy in series [1] was -20.9 kcal/mol. Moreover, the Tm in series [2] amounted to 29.2 °C.
On the same counts, the results for GGTAGTGGAAACATTACC ((((.((....)).)))) are -34.3 kcal/mol and 41.6 °C.
The matching figures for GGTATCCGAAAGGAAACC (((.(((....))).))): -31.9 kcal/mol and 48.8 °C.
On the same counts, the results for GGTATCGAAAGATCCACC ((((((....)))..))) are -14.7 kcal/mol and 31.8 °C.
Take GGTATCGAAAGATGAACC ((((((....)))..))): the folding enthalpy in series [1] is -15.4 kcal/mol. Also, the Tm in series [2] amounted to 27.9 °C.
Turning to GGTATCGAAAGATGCACC ((((((....)))..))), in series [1], the folding enthalpy is -16.1 kcal/mol. The Tm in series [2] was 33.9 °C.
On the same counts, the results for GGTATCGAAAGATGGACC ((((((....)))..))) are -15.2 kcal/mol and 28.9 °C.
On the same counts, the results for GGTATGCGAAAGCAACC (((.(((....)))))) are -14.5 kcal/mol and 47.7 °C.
On the same counts, the results for GGTATGGGAAACCACACC (((.(((....))).))) are -27 kcal/mol and 38.6 °C.
Regarding GGTATGGGAAACCATATC (.(((((....))))).), the folding enthalpy in series [1] was -24.1 kcal/mol. The Tm in series [2] is 39.7 °C.
The matching figures for GGTATGGGAAACCATGTC (..((((....))))..): -13.5 kcal/mol and 27.4 °C.
Consider GGTATTGAAAAATACC ((((((....)))))), for which, in series [1], the folding enthalpy is -38.8 kcal/mol. The Tm in series [2] is 49 °C.
Take GGTATTGGAAACAATACC (((((((....))))))): the folding enthalpy in series [1] was -43.7 kcal/mol. Moreover, the Tm in series [2] is 56.9 °C.
For GGTATTGGAAACAATATC (.(((((....))))).), the folding enthalpy in series [1] was -24.9 kcal/mol. The Tm in series [2] was determined as 37.1 °C.
On the same counts, the results for GGTCAAGCGAAAGCTACC (((..(((....)))))) are -17.8 kcal/mol and 34.8 °C.
The matching figures for GGTCAAGGAAACCTGACC (((((.(....).))))): -30.5 kcal/mol and 46.5 °C.
On the same counts, the results for GGTCACCGAAAGGTAACC (((.(((....))).))) are -27.5 kcal/mol and 48.4 °C.
With GGTCACGAAAGTGAGACC ((((((....)))..))), the folding enthalpy in series [1] is -15.7 kcal/mol. Besides, the Tm in series [2] came out at 45.8 °C.
On the same counts, the results for GGTCACGAAAGTGGTACC ((((((....)))..))) are -14.3 kcal/mol and 42.7 °C.
For the sequence GGTCACGAAAGTGTCACC ((((((....)))..))), the folding enthalpy in series [1] is -13.3 kcal/mol. Also, the Tm in series [2] came to 37.9 °C.
GGTCACGAAAGTGTGACC ((((((....)))..))): in series [1], the folding enthalpy was -33.8 kcal/mol. Moreover, in series [2], the Tm was 56.3 °C.
Turning to GGTCACGGAAACGTGGCC ((.((((....)))).)), in series [1], the folding enthalpy is -37.2 kcal/mol. The Tm in series [2] was determined as 64.9 °C.

(Values after the array DNA melting data of Ke et al. (doi:10.1101/2024.01.08.574731).)
